CHRM4 antagonist: human M4 muscarinic receptor antagonists, primary screen, CHO cells, Fluo-8 calcium fluorescence; inhibition, % at 3 µM; AID 624125, 2012; Muscarinic acetylcholine receptor M4 (Homo sapiens), P08173; hit rate 0.73% among 360,000; CHO-hM4 cells, ACh EC80;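 active means inhibition above its plate's cutoff, the mean inhibition of sample wells plus 3 SD, cut at about 27% in these data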;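 further: 0% = acetylcholine EC80 with DMSO and 100% = DMSO without agonist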
M5 ag: human M5 muscarinic receptor agonists, primary screen, CHO-K1 cells, Fluo-8 calcium fluorescence. activation, % at 3 µM. Muscarinic acetylcholine receptor M5 (Homo sapiens), P08912. CHO-K1 hM5 cells; 0% DMSO wells, 100% maximal acetylcholine response. AID 624037, 2012. hit rate 0.19% among 360,000;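 active means activation above the run's mean over test compounds plus 3 SD, cut at about 23% in these data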;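 further: signal is peak over basal fluorescence ratio across the kinetic read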
Target sequence (P08912 whole entry, looked up): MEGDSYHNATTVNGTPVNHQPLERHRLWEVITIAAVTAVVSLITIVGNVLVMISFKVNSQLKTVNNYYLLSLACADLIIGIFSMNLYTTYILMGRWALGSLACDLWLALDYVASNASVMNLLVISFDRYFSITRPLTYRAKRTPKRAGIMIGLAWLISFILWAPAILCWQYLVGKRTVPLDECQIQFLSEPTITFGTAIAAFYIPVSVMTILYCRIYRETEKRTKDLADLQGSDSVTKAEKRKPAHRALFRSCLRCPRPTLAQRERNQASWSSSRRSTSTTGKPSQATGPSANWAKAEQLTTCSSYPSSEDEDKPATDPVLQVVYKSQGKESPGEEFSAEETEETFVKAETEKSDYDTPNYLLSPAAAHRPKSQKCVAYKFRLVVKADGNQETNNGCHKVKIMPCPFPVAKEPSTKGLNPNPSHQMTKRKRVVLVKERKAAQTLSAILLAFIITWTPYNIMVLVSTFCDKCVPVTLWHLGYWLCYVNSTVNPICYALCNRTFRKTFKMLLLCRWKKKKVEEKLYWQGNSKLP
M4 ag: human M4 muscarinic receptor agonists, primary screen, CHO-K1 cells, Fluo-8 calcium fluorescence; Muscarinic acetylcholine receptor M4 (Homo sapiens), P08173; CHO-K1 hM4/Gqi5; vehicle 0%, full acetylcholine response 100%; activation, % at 3 µM; hit rate 0.14% among 360,000;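 active means activation above the run mean over all test wells plus 3 SD, cut at about 32% in these data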;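 further: peak over basal fluorescence ratio per well then scaled between controls; 0% = DMSO wells and 100% = acetylcholine at EC100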
M4 PAM: human M4 muscarinic receptor positive allosteric modulators, primary screen, CHO-K1 cells, Fluo-8 calcium fluorescence; Muscarinic acetylcholine receptor M4 (Homo sapiens), P08173; CHO-K1 hM4/Gqi5, ACh EC20; 0% = ACh EC20, 100% = maximal ACh; activation, % at 3 µM; hit rate 0.4% among 360,000; AID 624126, 2012;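 active means activation above its plate's cutoff, the mean activation of sample wells plus 3 SD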
M5 antag: human M5 muscarinic receptor antagonists, primary screen, CHO cells, Fluo-8 calcium fluorescence | Muscarinic acetylcholine receptor M5 (Homo sapiens), P08912 | CHO-hM5 cells, ACh EC80 | inhibition, % at 3 µM | hit rate 0.59% among 360,000 | AID 624040, 2012;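 active means inhibition above a per-plate cutoff, the mean of that plate's test compounds plus 3 SD, cut at about 27% in these data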;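 further: 0% = acetylcholine EC80 with DMSO and 100% = DMSO without agonist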
M5 PAM: human M5 muscarinic receptor positive allosteric modulators, primary screen, CHO-K1 cells, Fluo-8 calcium fluorescence; AID 624038, 2012; hit rate 0.3% among 360,000; Muscarinic acetylcholine receptor M5 (Homo sapiens), P08912; activation, % at 3 µM; CHO-K1 hM5, ACh EC20 PAM; 0% = ACh EC20, 100% = ACh EC100;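 active means activation above the run cutoff, the mean activation of all test compounds plus 3 SD, cut at about 18% in these data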
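System – CHO-K1 hM5 cells · Compound – 3 µM, single dose · Incubation – compound preincubation 140 s before EC20 acetylcholine addition · Technique – Fluo-8 calcium fluorescence · Measure – Max/basal fluorescence ratio as % of EC20–EC100 ACh window · Benchmarks – low control EC20 acetylcholine (0%), high control EC100 acetylcholine (100%) · Replication – singlicate, one well per test compound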
Starred values were filed as active, the others as inactive. Shown are actives, neighbours in structure and some others; about 1.8% of the full set was active somewhere.

What do the screens show for `CC(C)(C)OC(=O)NCCCCCNC(=O)c1nc[nH]c1C(=O)NCc1ccc(CNC(=O)OC(C)(C)C)cc1`?
CHRM4 antagonist: 54*; M5 ag: 2; M4 ag: 34*; M4 PAM: -17; M5 antag: 33*; M5 PAM: -38

What do the screens show for `COc1ccc(CC(=O)OCN2C(=O)c3ccccc3C2=O)cc1`?
CHRM4 antagonist: -3; M5 ag: -3; M4 ag: 2; M4 PAM: 11; M5 antag: 0; M5 PAM: 4

What do the screens show for `Cc1ccc(-n2nc(C)c(C(=O)Nc3cccc(C(=O)NC4CC4)c3)n2)c(C)c1`?
CHRM4 antagonist: 11; M5 ag: 0; M4 ag: 9; M4 PAM: -12; M5 antag: 13; M5 PAM: -20

How did COCC(C)NS(=O)(=O)c1ccc(NC(=O)c2ccccn2)cc1 (stereo not given) do in these assays?
CHRM4 antagonist: -9; M5 ag: -3; M4 ag: 1; M4 PAM: -6; M5 antag: 30*; M5 PAM: -18

How did COc1cc(/C=C(/C#N)C(=O)NC(C)c2ccccc2)cc(OC)c1O (stereo not given) do in these assays?
CHRM4 antagonist: 2; M5 ag: 12; M4 ag: 33*; M4 PAM: -4; M5 antag: 0; M5 PAM: 0

Results for CC(=O)c1ccc(S(=O)(=O)Nc2ccc(C(=O)NCC(c3cccs3)N3CCOCC3)cc2)cc1 (stereo not given) ?
CHRM4 antagonist: -24; M5 ag: -2; M4 ag: 2; M4 PAM: 9; M5 antag: 7; M5 PAM: -8

What do the screens show for `CCOC(=O)C1CCN(C(=O)c2cc(COc3ccc(OC)c4ccccc34)on2)CC1`?
CHRM4 antagonist: 9; M5 ag: -3; M4 ag: 0; M4 PAM: -3; M5 antag: 2; M5 PAM: -2

What do the screens show for `CCOc1ccc(NC(=O)CSc2nnnn2-c2ccc(C(N)=O)cc2)cc1`?
CHRM4 antagonist: 3; M5 ag: -4; M4 ag: 1; M4 PAM: 4; M5 antag: -2; M5 PAM: -2

How did C#CCOCCOCCOCCNc1nc(N2CCN(C(=O)CCCCCCCCCCNC(=O)[C@H]([C@@H](C)CC)n3cc(CCCCCN)nn3)CC2)nc(N2CCN(C(=O)CCCCCCCCCCNC(=O)[C@H]([C@@H](C)CC)n3cc(CCCCN=C(N)N)nn3)CC2)n1 do in these assays?
CHRM4 antagonist: 14; M5 ag: -2; M4 ag: -1; M4 PAM: -10; M5 antag: 12; M5 PAM: -10

How did Cc1cc(C(=O)CSc2nc3ccccc3[nH]2)c(C)n1Cc1ccco1 do in these assays?
CHRM4 antagonist: 12; M5 ag: 7; M4 ag: 19; M4 PAM: -26; M5 antag: 27*; M5 PAM: -17

How did CCc1nc2ccc(C(=O)Nc3cccc(OCC(=O)N(C)C)c3)cn2c1N(C)Cc1cc2ccccc2s1 do in these assays?
CHRM4 antagonist: 34*; M5 ag: -2; M4 ag: 15; M4 PAM: -12; M5 antag: 33*; M5 PAM: -22

What do the screens show for `COc1ccc(C(CNC(=O)c2cccc(NS(=O)(=O)c3ccccc3)c2)N(C)C)cc1` (stereo not given)?
CHRM4 antagonist: 31*; M5 ag: -8; M4 ag: 2; M4 PAM: -14; M5 antag: 14; M5 PAM: -7

How did O=C1C=CC(=Nc2ccc(F)cc2)O1 do in these assays?
CHRM4 antagonist: -21; M5 ag: -2; M4 ag: 2; M4 PAM: 9; M5 antag: -11; M5 PAM: 22*

What do the screens show for `CCC(C)[C@H]1CNC(=O)C(=O)N1CC1CCCCC1` (stereo not given in full)?
CHRM4 antagonist: -2; M5 ag: 0; M4 ag: 1; M4 PAM: 9; M5 antag: -2; M5 PAM: 0

Results for O=c1oc2c(CN3CCCCC3)c(O)ccc2c2c1CCCC2 ?
CHRM4 antagonist: 35*; M5 ag: -6; M4 ag: 0; M4 PAM: -14; M5 antag: 6; M5 PAM: -19

What do the screens show for `CC1(C(=O)NS(=O)(=O)c2ccccc2Cl)CCN1C(=O)CC1CCCC1` (stereo not given)?
CHRM4 antagonist: -11; M5 ag: 1; M4 ag: 1; M4 PAM: 15*; M5 antag: 2; M5 PAM: 0

What do the screens show for `CCCOC(=O)C(C)n1cnc2scc(-c3ccc(C)cc3)c2c1=O` (stereo not given)?
CHRM4 antagonist: -1; M5 ag: -7; M4 ag: -3; M4 PAM: -7; M5 antag: 8; M5 PAM: -1

Results for CCCc1c(C(=O)N/N=C(\C)CCc2ccccc2)nnn1-c1nonc1N ?
CHRM4 antagonist: -26; M5 ag: -3; M4 ag: 2; M4 PAM: 15*; M5 antag: -12; M5 PAM: -2

Results for CC(=O)Nc1ccc(C(=O)N2CCc3cc4c(cc3C2C)OCCCO4)cc1 (stereo not given) ?
CHRM4 antagonist: 39*; M5 ag: -6; M4 ag: 1; M4 PAM: -14; M5 antag: 3; M5 PAM: -3

What do the screens show for `Cc1sc2ncn(CC(=O)N3CCOCC3)c(=O)c2c1-c1ccccc1`?
CHRM4 antagonist: -9; M5 ag: 8; M4 ag: 1; M4 PAM: 16; M5 antag: 18; M5 PAM: 25*

What do the screens show for `Clc1ccc(-n2ncc3c(NCC4CCCO4)ncnc32)cc1` (stereo not given)?
CHRM4 antagonist: 37*; M5 ag: 4; M4 ag: 2; M4 PAM: -16; M5 antag: -5; M5 PAM: -2

Results for Cc1cccc(C(=O)OCC(=O)Nc2nnc(-c3ccccc3)o2)c1O ?
CHRM4 antagonist: 2; M5 ag: 2; M4 ag: 0; M4 PAM: 6; M5 antag: -6; M5 PAM: 7

What do the screens show for `CC(Oc1ccc(Cl)cc1Cl)C(=O)NNC(=O)c1ccncc1` (stereo not given)?
CHRM4 antagonist: -11; M5 ag: -1; M4 ag: 2; M4 PAM: 0; M5 antag: 8; M5 PAM: 4

How did O=C(O)/C=C/c1cn(Cc2ccccc2Cl)nc1-c1ccccc1 do in these assays?
CHRM4 antagonist: -12; M5 ag: 0; M4 ag: 2; M4 PAM: -3; M5 antag: -4; M5 PAM: 20*

What do the screens show for `CN1C(=O)/C(=C/c2ccc(OCc3ccc(F)cc3)cc2)N(C)C1=S`?
CHRM4 antagonist: 0; M5 ag: -1; M4 ag: 0; M4 PAM: -2; M5 antag: -2; M5 PAM: -1

Screening results from PubChem.
